pEC50: −log10 of the molar value.
Tests used:
[1] = system: Human immunodeficiency virus 1; experiment: Antiviral activity against Human immunodeficiency virus 1 subtype O isolate BCF03 infected in human PBMC cells by cell based assay; conditions: Human immunodeficiency virus 1, subtype O isolate BCF03, PBMC
[2] = system: Human immunodeficiency virus 1; experiment: Antiviral activity against Human immunodeficiency virus 1 group M subtype AE assessed as days to viral replication breakthrough at 40 nM by cell based assay; type: functional
[3] = system: Human immunodeficiency virus 1; experiment: Antiviral activity against Human immunodeficiency virus 1 group M subtype F1 assessed as days to viral replication breakthrough at 40 nM by cell based assay; type: functional
[4] = system: Human immunodeficiency virus 1; experiment: Antiviral activity against Human immunodeficiency virus 1 group M subtype D assessed as days to viral replication breakthrough at 40 nM by cell based assay; type: functional
MT4 = experiment: Cytotoxicity against human MT4 cells by cell based assay
In short: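 Cytotoxicity in MT4 cells from cell-based assays gave a 50% cytotoxic concentration, reported as a median with first- to third-quartile values over the stated number of experiments.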

[5] = system: Human immunodeficiency virus 1; experiment: Antiviral activity against Human immunodeficiency virus 1 subtype D isolate 92UG001 infected in human PBMC cells by cell based assay; conditions: Human immunodeficiency virus 1, subtype D isolate 92UG001, PBMC
[6] = system: Human immunodeficiency virus 1; experiment: Antiviral activity against Human immunodeficiency virus 1 subtype A isolate 92UG029 infected in human PBMC cells by cell based assay; conditions: Human immunodeficiency virus 1, subtype A isolate 92UG029, PBMC
[7] = system: Human immunodeficiency virus 1; experiment: Antiviral activity against Human immunodeficiency virus 1 subtype C isolate 93IN101 infected in human PBMC cells by cell based assay; conditions: Human immunodeficiency virus 1, subtype C isolate 93IN101, PBMC
[8] = system: Human immunodeficiency virus 1; experiment: Antiviral activity against Human immunodeficiency virus 1 group M subtype D assessed as days to viral replication breakthrough at 10 nM by cell based assay; type: functional
[9] = system: Human immunodeficiency virus 1; experiment: Antiviral activity against Human immunodeficiency virus 1 3B infected in human MT4 cells assessed as reduction in virus induced cytopathicity; type: functional, organism-based
In short: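 MT4 cells (1.5 × 10^5/ml) infected with HIV-1 IIIB at MOI 0.01 and added to serially diluted compound. Cultures incubated 5 days at 37°C under 5% CO2. Cell viability, as protection from virus-induced killing, read by MTT tetrazolium colorimetry. EC50 reported as median with first to third quartiles over n experiments.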

[10] = system: Human immunodeficiency virus 1; experiment: Antiviral activity against Human immunodeficiency virus 1 group M subtype A1 assessed as days to viral replication breakthrough at 40 nM by cell based assay; type: functional
[11] = system: Human immunodeficiency virus 1; experiment: Antiviral activity against Human immunodeficiency virus 1 group M subtype F1 assessed as days to viral replication breakthrough at 10 nM by cell based assay; type: functional
[12] = system: Human immunodeficiency virus 1; experiment: Antiviral activity against Human immunodeficiency virus 1 subtype E isolate CMU08 infected in human PBMC cells by cell based assay; conditions: Human immunodeficiency virus 1, subtype E isolate CMU08, PBMC
[13] = system: Human immunodeficiency virus 1; experiment: Antiviral activity against Human immunodeficiency virus 1 subtype AE infected in human MT4 cells assessed as reduction in virus induced cytopathicity; type: functional, organism-based
In short: (§1)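 Recombinant viruses were made by recombining patient-derived HIV-1 RT-PR sequences into an RT-PR-deleted HXB2 proviral clone transfected into MT4 cells. Subtype was assigned from PR/RT sequence by Smith-Waterman alignment to HXB2. MT4 cells (1.5 × 10^5/ml) were infected at MOI 0.01 with serially diluted compound for 5 days at 37°C. Viability was read by MTT and EC50 derived.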

[14] = system: Human immunodeficiency virus 1; experiment: Antiviral activity against Human immunodeficiency virus 1 group M subtype C assessed as days to viral replication breakthrough at 200 nM by cell based assay; type: functional
[15] = system: Human immunodeficiency virus 1; experiment: Antiviral activity against Human immunodeficiency virus 1 group M subtype G assessed as days to viral replication breakthrough at 200 nM by cell based assay; type: functional
[16] = system: Human immunodeficiency virus 1; experiment: Antiviral activity against Human immunodeficiency virus 1 group M subtype H assessed as days to viral replication breakthrough at 200 nM by cell based assay; type: functional
[17] = system: Human immunodeficiency virus 1; experiment: Antiviral activity against Human immunodeficiency virus 1 group M subtype C assessed as days to viral replication breakthrough at 40 nM by cell based assay; type: functional
[18] = system: Human immunodeficiency virus 1; experiment: Antiviral activity against Human immunodeficiency virus 1 group M subtype BG assessed as days to viral replication breakthrough at 40 nM by cell based assay; type: functional
[19] = system: Human immunodeficiency virus 2; experiment: Antiviral activity against Human immunodeficiency virus 2 ROD infected in human MT4 cells assessed as reduction in virus induced cytopathicity; type: functional, organism-based; conditions: Human immunodeficiency virus 2, ISOLATE ROD
In short: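 MT4 cells (1.5 × 10^5/ml) infected with HIV (MOI 0.01) were added to serial compound dilutions and incubated 5 days at 37°C in 5% CO2. Protection from virus-induced cell death was read by MTT tetrazolium colorimetry, giving an EC50 in micromolar.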

[20] = system: Human immunodeficiency virus 1; experiment: Antiviral activity against Human immunodeficiency virus 1 subtype B isolate JR-CSF infected in human PBMC cells by cell based assay
[21] = system: Human immunodeficiency virus 1; experiment: Antiviral activity against Human immunodeficiency virus 1 subtype D infected in human MT4 cells assessed as reduction in virus induced cytopathicity; type: functional, organism-based; in short: as §1
[22] = system: Human immunodeficiency virus 1; experiment: Antiviral activity against Human immunodeficiency virus 1 subtype O isolate BCF02 infected in human PBMC cells by cell based assay; conditions: Human immunodeficiency virus 1, subtype O isolate BCF02, PBMC
[23] = system: Human immunodeficiency virus 1; experiment: Antiviral activity against Human immunodeficiency virus 1 subtype O misolate BCF01 infected in human PBMC cells by cell based assay; conditions: Human immunodeficiency virus 1, subtype O isolate BCF01, PBMC
[24] = system: Human immunodeficiency virus 1; experiment: Antiviral activity against Human immunodeficiency virus 1 subtype D isolate 92UG035 infected in human PBMC cells by cell based assay; conditions: Human immunodeficiency virus 1, subtype D 92UG035, PBMC
[25] = system: Human immunodeficiency virus 1; experiment: Antiviral activity against Human immunodeficiency virus 1 subtype F isolate 93BR020 infected in human PBMC cells by cell based assay; conditions: Human immunodeficiency virus 1, subtype F isolate 93BR020, PBMC
[26] = system: Human immunodeficiency virus 1; experiment: Antiviral activity against Human immunodeficiency virus 1 subtype (H) infected in human MT4 cells assessed as reduction in virus induced cytopathicity; type: functional, organism-based; in short: as §1
[27] = system: Human immunodeficiency virus 1; experiment: Antiviral activity against Human immunodeficiency virus 1 group M subtype AG assessed as days to viral replication breakthrough at 10 nM by cell based assay; type: functional
[28] = system: Human immunodeficiency virus 1; experiment: Antiviral activity against Human immunodeficiency virus 1 subtype A isolate 92UG037 infected in human PBMC cells by cell based assay; conditions: Human immunodeficiency virus 1, subtype A isolate 92UG037, PBMC
[29] = system: Human immunodeficiency virus 1; experiment: Antiviral activity against Human immunodeficiency virus 1 subtype B isolate 93BR021 infected in human PBMC cells by cell based assay; conditions: Human immunodeficiency virus 1, subtype B isolate 93BR021, PBMC
[30] = system: Human immunodeficiency virus 1; experiment: Antiviral activity against Human immunodeficiency virus 1 subtype C isolate 93MW959 infected in human PBMC cells by cell based assay; conditions: Human immunodeficiency virus 1, subtype C isolate 93MW959, PBMC
[31] = system: Human immunodeficiency virus 1; experiment: Antiviral activity against Human immunodeficiency virus 1 subtype G isolate JV1083 infected in human PBMC cells by cell based assay; conditions: Human immunodeficiency virus 1, subtype G isolate JV1083, PBMC
[32] = system: Human immunodeficiency virus 1; experiment: Antiviral activity against Human immunodeficiency virus 1 group M subtype B assessed as days to viral replication breakthrough at 40 nM by cell based assay; type: functional

Work on `Cc1cc(/C=C/C#N)cc(C)c1Nc1ccnc(Nc2ccc(C#N)cc2)n1` [RILPIVIRINE] yielded a pEC50 [1] of 8.07, an Activity [2] greater than 31 days and an Activity [3] greater than 31 days. The Activity [4] was greater than 31 days, the Activity (MT4) was 5.91 µM and the pEC50 [5] was 9.59. For the same compound, the pEC50 [6] was 9.36, the pEC50 [7] was 9.28 and the Activity [8] was 20 days. It also gave a pEC50 [9] of 9.14, an Activity [10] greater than 31 days and an Activity [11] greater than 31 days. For the same compound, the pEC50 [12] was 9.00, the pEC50 [13] was 9.68 and the Activity [14] was greater than 31 days. It also gave an Activity [15] greater than 31 days, an Activity [16] greater than 31 days and an Activity [17] greater than 31 days. For the same compound, the Activity [18] was 13 days, the pEC50 [19] was 5.28 and the pEC50 [20] was 9.29. It also gave a pEC50 [21] of 9.52, a pEC50 [22] of 8.54 and a pEC50 [23] of 8.50. It also gave a pEC50 [24] of 10.15, a pEC50 [25] of 9.80 and a pEC50 [26] of 9.62. It also gave an Activity [27] greater than 31 days, a pEC50 [28] of 9.62 and a pEC50 [29] of 9.64. It also gave a pEC50 [30] of 9.96, a pEC50 [31] of 9.59 and an Activity [32] greater than 31 days.

— ChEMBL document CHEMBL1240360, “TMC278, a next-generation nonnucleoside reverse transcriptase inhibitor (NNRTI), active against wild-type and NNRTI-resistant HIV-1” (Antimicrob Agents Chemother, 2010)
